We go through four compounds from ChEMBL document CHEMBL1140038, “Synthesis and evaluation of indolinyl- and indolylphenylacetylenes as PET imaging agents for beta-amyloid plaques” (Bioorg Med Chem Lett, 2008).

The target in data set [1] is T1, Amyloid-beta precursor protein (Homo sapiens, UniProt P05067). The data set is described as follows: Displacement of [125I]IMPY from beta-amyloid plaques in AD patient brain. In a few lines:
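Competition binding against the radioligand [125I]IMPY (6-iodo-2-(4'-dimethylamino-)phenylimidazo[1,2-a]pyridine). Tissue: homogenates of postmortem AD brain. Reported as Ki.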

Data set [2] concerns the target T1, Amyloid-beta precursor protein. The data set is described as follows: Binding affinity to beta-amyloid in gray matter of AD patent brain. To be noted: tested as the 18F-labelled form. Type of data set: tissue-based.
The nature of data set [3]: Drug level in mouse brain after 2 mins. Type of data set: ADME, tissue-based. The conditions noted are these: read-out: Drug uptake. A digest of the protocol: (§1)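 [18F]-labelled ligands, HPLC-purified to >97% radiochemical purity, given by injection to normal mice. Brain radioactivity measured at 2 min, 2 h and 3 h after injection. Expressed as % injected dose per gram of tissue.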

A short description of data set [4]: Drug level in mouse brain after 3 hrs. Type of data set: ADME, tissue-based. To be noted: read-out: Drug uptake. In a few lines:
as §1

A short description of data set [5]: Partition coefficient, log P of the compound. It is filed as physicochemical. To be noted: octanol/water. A digest of the protocol: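 Partition coefficient measured for the HPLC-purified [18F]-radiolabelled ligands at pH 7.4. Reported as log P.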
Data set [6] can be described thus: Drug level in mouse brain after 2 hrs. To be noted: read-out: Drug uptake. It is filed as ADME, tissue-based. A digest of the protocol: as §1

The source made the active and inactive calls. The rule behind the calls is not given here.

T1 sequence (P05067 whole entry): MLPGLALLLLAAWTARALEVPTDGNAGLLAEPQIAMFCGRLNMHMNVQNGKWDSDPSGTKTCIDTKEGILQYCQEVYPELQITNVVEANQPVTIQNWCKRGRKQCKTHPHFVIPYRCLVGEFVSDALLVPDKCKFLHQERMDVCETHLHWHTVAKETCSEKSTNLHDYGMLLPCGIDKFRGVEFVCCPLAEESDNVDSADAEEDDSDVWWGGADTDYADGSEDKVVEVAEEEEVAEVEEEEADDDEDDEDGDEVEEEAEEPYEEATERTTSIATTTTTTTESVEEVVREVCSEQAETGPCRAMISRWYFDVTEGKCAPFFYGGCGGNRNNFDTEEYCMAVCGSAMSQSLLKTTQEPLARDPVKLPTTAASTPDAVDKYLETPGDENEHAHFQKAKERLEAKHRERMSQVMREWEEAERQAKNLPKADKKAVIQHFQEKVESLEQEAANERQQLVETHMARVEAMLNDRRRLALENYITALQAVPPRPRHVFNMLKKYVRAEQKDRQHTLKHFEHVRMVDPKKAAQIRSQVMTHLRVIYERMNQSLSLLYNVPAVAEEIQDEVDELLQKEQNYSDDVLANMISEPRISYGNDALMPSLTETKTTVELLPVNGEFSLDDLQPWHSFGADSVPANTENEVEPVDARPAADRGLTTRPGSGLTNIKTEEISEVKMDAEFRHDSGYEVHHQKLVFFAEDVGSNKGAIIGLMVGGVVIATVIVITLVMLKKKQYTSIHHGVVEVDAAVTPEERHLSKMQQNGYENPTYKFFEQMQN

`FCCOCCOCCOc1ccc(C#Cc2ccc3[nH]ccc3c2)cc1`: affinity in data set [1] was put at a Ki of 1.5 nM. Besides, the result in data set [2] was Active.
As to `[18F]CCOCCOCCOc1ccc(C#Cc2ccc3[nH]ccc3c2)cc1`, the tissue uptake at 2 min in data set [3] turned out to be 2.43 %ID/g. Also, the tissue uptake at 3 h in data set [4] was 2.1 %ID/g. Besides, in data set [5], the logP was found to be 2.56.
In the case of `[18F]CCOCCOCCOc1ccc(C#Cc2ccc3c(c2)CCN3)cc1`, the tissue uptake at 2 min in data set [3] amounted to 4.5 %ID/g. In data set [6], the tissue uptake at 2 h was found to be 1.71 %ID/g. Further, the logP in data set [5] is 2.95.
In turn, `FCCOCCOCCOc1ccc(C#Cc2ccc3c(c2)CCN3)cc1` gave a Ki in data set [1] of 4 nM. Also, the result in data set [2] was Active.
